Measurements from ChEMBL document CHEMBL1155208 (Eur J Med Chem, 2009).
pIC50, pKi: −log10 of the molar value.

Legend:
[1] = molecular target: T1, Muscarinic acetylcholine receptor M1 (Rattus norvegicus, UniProt P08482); test: Displacement of [3H]QNB from muscarinic M1 receptor in Wistar rat brain cortex membrane after 2 hrs by liquid scintillation counting; format: cell membranes
T1 sequence (P08482 whole entry): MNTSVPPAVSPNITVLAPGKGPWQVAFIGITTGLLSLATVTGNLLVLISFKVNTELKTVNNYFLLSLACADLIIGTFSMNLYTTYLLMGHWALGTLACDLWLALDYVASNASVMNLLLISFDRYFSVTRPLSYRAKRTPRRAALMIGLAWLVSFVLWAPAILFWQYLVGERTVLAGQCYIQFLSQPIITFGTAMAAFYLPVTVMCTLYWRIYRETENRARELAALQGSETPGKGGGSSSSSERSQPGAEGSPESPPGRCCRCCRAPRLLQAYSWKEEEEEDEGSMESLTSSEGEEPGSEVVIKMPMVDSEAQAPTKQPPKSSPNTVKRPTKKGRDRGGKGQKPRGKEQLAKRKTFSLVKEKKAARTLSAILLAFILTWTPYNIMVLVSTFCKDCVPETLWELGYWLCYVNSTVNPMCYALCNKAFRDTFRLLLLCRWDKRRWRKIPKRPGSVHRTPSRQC

Rattus norvegicus [2] = test: Effect on scopolamine-induced memory loss and learning impairment in Wistar rat assessed as transfer latency at 0.1 mg/kg, ip after 30 mins by elevated plus maze test; format: functional; design: unit not given beside the values; settings: route intraperitoneal
Procedure, shortened: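 Male Wistar rats on an elevated plus maze. Scopolamine 0.4 mg/kg ip; test compound 0.1 mg/kg ip given together with scopolamine 30 min before exploration; controls received distilled water. On day 1 each rat explored the maze for 90 s. Transfer latency was measured on day 1 (TL1, learning) and on day 2 in the same animals (TL2, memory), and the average was reported.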

Rattus norvegicus [3] = test: Antiamnesic activity against scopolamine-induced memory loss in Wistar rat assessed as time taken to reach shock free zone at 0.1 mg/kg, ip measured for 15 mins by passive avoidance step-down task test; format: functional; design: unit not given beside the values; settings: route intraperitoneal
Procedure, shortened: (§1)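 Male Wistar rats (200-250 g), scopolamine 0.4 mg/kg ip to induce memory loss; test compound 0.1 mg/kg ip given together with scopolamine. Passive avoidance step-down task run in a rodent memory evaluator. Read-outs: basal latency (s) to reach the shock-free zone over trials I-III, memory latency (s) and number of mistakes, given as mean ± S.E.M.; p < 0.005 taken as significant.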

Rattus norvegicus [4] = test: Antiamnesic activity against scopolamine-induced memory loss in Wistar rat assessed as latency time at 0.1 mg/kg, ip measured for 15 mins by passive avoidance step-down task test; format: functional; design: unit not given beside the values; settings: route intraperitoneal; procedure, shortened: as §1
Rattus norvegicus [5] = test: Antiamnesic activity against scopolamine-induced memory loss in Wistar rat assessed as number of mistake done at 0.1 mg/kg, ip measured for 15 mins by passive avoidance step-down task test; format: functional; settings: route intraperitoneal; procedure, shortened: as §1
Rattus norvegicus [6] = test: Acute toxicity in po dosed rat assessed as death after 1 week; format: organism-based; settings: in vivo, 168 h
Procedure, shortened: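 Rats fasted 16 h, six per group, given various oral doses; deaths recorded daily over 1 week of observation after treatment.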

| SMILES | pIC50 [1] | pKi [1] | Activity (Rattus norvegicus [2]) | Activity (Rattus norvegicus [3]) | Activity (Rattus norvegicus [4]) | Activity (Rattus norvegicus [5]) | Activity (Rattus norvegicus [6]) |
| --- | --- | --- | --- | --- | --- | --- | --- |
| CCCCN1C(=O)CSC1C1=CCCN(C)C1 (stereo unspecified) | 4.17 | 4.49 | 17 | 5 | 4 | 12 | Non-toxic |
| CN1CCC=C(C2SCC(=O)N2Cc2ccccc2)C1 (stereo unspecified) | 3.10 | 3.83 | 19 | 7 | 4 | 30 | Non-toxic |
| CN1CCC=C(C2SCC(=O)N2c2cccc(O)c2)C1 (stereo unspecified) | 3.25 | 3.99 | 22 | 6 | 3 | 23 | Non-toxic |
| CN1CCC=C(C2SCC(=O)N2c2ccc([N+](=O)[O-])cc2)C1 (stereo unspecified) | 3.80 | 4.37 | 21 | 7 | 4 | 25 | Non-toxic |
| Cc1ccc(N2C(=O)CSC2C2=CCCN(C)C2)c([N+](=O)[O-])c1 (stereo unspecified) | 3.20 | 3.90 | 40 | 5 | 3 | 25 | Non-toxic |
| CN1CCC=C(C2SCC(=O)N2c2ccc(Nc3ccccc3)cc2)C1 (stereo unspecified) | 4.32 | 4.72 | 14 | 5 | 3 | 16 | Non-toxic |
| CCCCCCN1C(=O)CSC1C1=CCCN(C)C1 (stereo unspecified) | 3.20 | 3.96 | 30 | 7 | 4 | 21 | Non-toxic |
| CN1CCC=C(C2SCC(=O)N2c2ccc(Cl)cc2)C1 (stereo unspecified) | 3.19 | 3.70 | 42 | 3 | 3 | 28 | Non-toxic |
| CN1CCC=C(C2SCC(=O)N2c2ccc(C(=O)O)cc2)C1 (stereo unspecified) | 4.13 | 4.43 | 18 | 6 | 4 | 14 | Non-toxic |
| CN1CCC=C(C2SCC(=O)N2c2ccc(Br)cc2)C1 (stereo unspecified) | 3.27 | 3.91 | 38 | 7 | 3 | 29 | Non-toxic |
| CC(C)N1C(=O)CSC1C1=CCCN(C)C1 (stereo unspecified) | 3.24 | 4.01 | 35 | 8 | 3 | 30 | Non-toxic |
| CN1CCC=C(C2SCC(=O)N2c2ccccc2)C1 (stereo unspecified) | 3.05 | 3.98 | 44 | 8 | 4 | 32 | Non-toxic |
| CCN1C(=O)CSC1C1=CCCN(C)C1 (stereo unspecified) | 3.17 | 3.64 | 45 | 4 | 2 | 21 | Non-toxic |
